From ChEMBL document CHEMBL2010745, “Optimization of the First Selective Steroid-11β-hydroxylase (CYP11B1) Inhibitors for the Treatment of Cortisol Dependent Diseases” (ACS Med Chem Lett, 2011)

What was measured:
[1] = biological target: T1, Cytochrome P450 11B2, mitochondrial (Homo sapiens, UniProt P19099); experiment: Inhibition of human CYP11B2 expressed in hamster V79 MZ cells using [3H] 11 deoxycorticosterone as substrate by HPLC radioflow detector; format: cell-based
T1 sequence (P19099 whole entry): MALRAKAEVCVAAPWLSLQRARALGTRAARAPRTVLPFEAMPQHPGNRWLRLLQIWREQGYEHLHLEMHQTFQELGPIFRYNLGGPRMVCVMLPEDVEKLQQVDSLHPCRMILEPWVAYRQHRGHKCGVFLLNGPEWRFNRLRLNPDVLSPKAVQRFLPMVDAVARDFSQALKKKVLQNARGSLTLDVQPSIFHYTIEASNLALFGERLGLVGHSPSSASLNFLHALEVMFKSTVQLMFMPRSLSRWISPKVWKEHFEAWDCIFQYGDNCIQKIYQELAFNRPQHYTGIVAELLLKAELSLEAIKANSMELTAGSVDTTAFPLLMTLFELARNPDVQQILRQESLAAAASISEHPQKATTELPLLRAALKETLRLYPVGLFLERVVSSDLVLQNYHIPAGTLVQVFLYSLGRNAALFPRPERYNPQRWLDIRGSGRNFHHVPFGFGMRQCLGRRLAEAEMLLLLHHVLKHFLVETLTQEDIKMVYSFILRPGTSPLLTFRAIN

[2] = biological target: T2, Cytochrome P450 11B1, mitochondrial (Homo sapiens, UniProt P15538); experiment: Inhibition of human CYP11B1 expressed in hamster V79 MZ cells using [3H] 11 deoxycorticosterone as substrate by HPLC radioflow detector; format: cell-based
T2 sequence (P15538 whole entry): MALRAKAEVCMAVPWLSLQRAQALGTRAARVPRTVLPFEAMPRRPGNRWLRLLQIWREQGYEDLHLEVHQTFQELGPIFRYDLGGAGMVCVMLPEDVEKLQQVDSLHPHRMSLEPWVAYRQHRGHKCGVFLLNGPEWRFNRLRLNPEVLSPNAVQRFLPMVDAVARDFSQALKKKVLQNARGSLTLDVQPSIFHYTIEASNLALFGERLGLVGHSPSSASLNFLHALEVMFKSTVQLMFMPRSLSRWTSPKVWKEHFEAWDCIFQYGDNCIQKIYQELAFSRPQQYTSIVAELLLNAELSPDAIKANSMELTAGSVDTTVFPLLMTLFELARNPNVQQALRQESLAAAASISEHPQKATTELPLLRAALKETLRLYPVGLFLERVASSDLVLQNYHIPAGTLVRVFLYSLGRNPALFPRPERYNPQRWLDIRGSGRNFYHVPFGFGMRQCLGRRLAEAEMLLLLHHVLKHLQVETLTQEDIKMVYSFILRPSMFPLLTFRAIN

[3] = biological target: T1, Cytochrome P450 11B2, mitochondrial; experiment: Inhibition of human CYP11B2 expressed in hamster V79 MZ cells using [3H] 11 deoxycorticosterone as substrate at 500 nM by HPLC radioflow detector; format: cell-based; conditions: v79, 0.5 µM
CYP17 = biological target: T3, CYP17 (Homo sapiens, UniProt P05093); experiment: Inhibition of human recombinant CYP17 expressed in Escherichia coli using progesterone as substrate at 2 uM; conditions: probe progesterone
T3 sequence (P05093 whole entry): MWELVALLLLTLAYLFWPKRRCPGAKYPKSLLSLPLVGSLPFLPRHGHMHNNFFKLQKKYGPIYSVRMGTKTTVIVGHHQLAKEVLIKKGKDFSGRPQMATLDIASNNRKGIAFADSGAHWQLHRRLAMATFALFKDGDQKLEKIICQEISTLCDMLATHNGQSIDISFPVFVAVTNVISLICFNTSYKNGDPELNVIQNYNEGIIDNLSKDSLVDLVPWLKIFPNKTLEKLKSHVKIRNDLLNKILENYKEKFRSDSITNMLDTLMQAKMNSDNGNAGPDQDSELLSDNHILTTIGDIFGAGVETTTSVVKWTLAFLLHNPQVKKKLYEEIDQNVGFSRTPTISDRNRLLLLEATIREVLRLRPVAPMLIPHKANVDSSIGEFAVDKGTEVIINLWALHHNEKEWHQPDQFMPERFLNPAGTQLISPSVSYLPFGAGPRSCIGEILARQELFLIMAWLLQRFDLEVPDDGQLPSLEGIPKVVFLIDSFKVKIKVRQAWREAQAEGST
Procedure, shortened: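 Recombinantly expressed human CYP17 with progesterone as substrate. Inhibition is reported as percent at an inhibitor concentration of 2.0 μM.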

CYP19 (aromatase) = biological target: T4, CYP19 (aromatase) (Homo sapiens, UniProt P11511); experiment: Inhibition of CYP19 in human placental microsomes using [1beta-3H]androstenedione as substrate at 0.5 uM; conditions: probe [1beta-3H]androstenedione
T4 sequence (P11511 whole entry): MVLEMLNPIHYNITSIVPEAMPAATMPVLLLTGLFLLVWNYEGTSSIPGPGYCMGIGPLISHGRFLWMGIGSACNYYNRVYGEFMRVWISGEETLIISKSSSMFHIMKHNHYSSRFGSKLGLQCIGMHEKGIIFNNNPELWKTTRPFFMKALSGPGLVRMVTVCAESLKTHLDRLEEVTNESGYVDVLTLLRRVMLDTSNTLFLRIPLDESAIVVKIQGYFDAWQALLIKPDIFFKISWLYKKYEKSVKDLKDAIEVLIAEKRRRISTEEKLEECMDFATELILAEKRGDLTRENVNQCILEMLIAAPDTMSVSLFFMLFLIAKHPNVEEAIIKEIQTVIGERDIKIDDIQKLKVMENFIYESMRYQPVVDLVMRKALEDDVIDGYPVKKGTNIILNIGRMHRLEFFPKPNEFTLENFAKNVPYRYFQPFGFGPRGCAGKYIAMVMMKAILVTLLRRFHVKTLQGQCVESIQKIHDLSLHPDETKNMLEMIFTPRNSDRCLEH

Homo sapiens = species on record: Homo sapiens; experiment: Selectivity ratio of IC50 for human CYP11B2 to IC50 for human CYP11B1

Compound	IC50 [1]	IC50 [2]	inhibition (INH) [3]	inhibition at 2 µM (CYP17)	inhibition at 0.5 µM (CYP19 (aromatase))	Ratio IC50 (Homo sapiens)
c1cc(Cn2ccnc2)ccn1	> 1 µM	–	–	–	–	–
Nc1cccc(-c2ccc(Cn3ccnc3)cn2)c1	–	–	–	< 10%	< 10%	31
c1ccc(-c2cc(Cn3ccnc3)cnc2-c2ccccc2)cc1	–	–	–	< 10%	< 10%	2.4
c1cncc(Cn2ccnc2)c1	> 1 µM	–	–	–	–	–
Nc1ccc(-c2ccc(Cn3ccnc3)cn2)cc1	–	–	–	< 10%	< 10%	5
N#Cc1cccc(-c2ccc(Cn3ccnc3)cn2)c1	> 1 µM	–	–	–	–	–
c1ccc2oc(-c3ccc(Cn4ccnc4)cn3)cc2c1	> 1 µM	–	–	–	–	–
Clc1ncc(Cn2ccnc2)cc1-c1cccs1	0.416 µM	0.073 µM	–	< 10%	< 10%	6
Brc1ccc(Cn2ccnc2)cn1	> 1 µM	–	–	–	–	–
c1ccc2c(-c3ccc(Cn4ccnc4)cn3)cccc2c1	–	–	–	< 10%	< 10%	49
Oc1ccc(-c2ccc(Cn3ccnc3)cn2)cc1F	–	–	–	–	–	14
N#Cc1ccc(-c2ccc(Cn3ccnc3)cn2)cc1	> 1 µM	–	–	–	–	–
c1ccc2c(-c3ccc(Cn4ccnc4)cn3)cncc2c1	–	–	–	–	–	10
O=Cc1ccc(-c2ccc(Cn3ccnc3)cn2)cc1	> 1 µM	–	–	< 10%	< 10%	–
c1cc(-c2ccc(Cn3ccnc3)cn2)ccn1	–	–	–	–	–	3.5
c1ccc2c(-c3ccc(Cn4ccnc4)cn3)csc2c1	–	–	–	< 10%	< 10%	29
c1coc(-c2ccc(Cn3ccnc3)cn2)c1	–	–	–	< 10%	< 10%	31
Clc1ncc(Cn2ccnc2)cc1Br	–	–	–	–	–	3.4

The remaining lines, values ahead:

IC50 [1]	IC50 [2]	inhibition (INH) [3]	inhibition at 2 µM (CYP17)	inhibition at 0.5 µM (CYP19 (aromatase))	Ratio IC50 (Homo sapiens)	Compound
> 1 µM	> 1 µM	–	–	–	–	COc1ccc(-c2ccc(Cn3ccnc3)cn2)cn1
–	–	Not Active	< 10%	< 10%	–	c1ccc(N(c2ccccc2)c2ccc(-c3ccc(Cn4ccnc4)cn3)cc2)cc1
–	–	–	–	–	8	c1cncc(-c2ccc(Cn3ccnc3)cn2)c1
–	–	–	< 10%	< 10%	21	Nc1ccccc1-c1ccc(Cn2ccnc2)cn1
–	–	–	< 10%	< 10%	5	Fc1ccc(-c2ccc(Cn3ccnc3)cn2)cc1F
> 1 µM	–	–	< 10%	< 10%	–	Cc1ccc(-c2ccc(Cn3ccnc3)cn2)cc1N
–	–	–	< 10%	19%	16	O=Cc1ccc(-c2ccc(Cn3ccnc3)cn2)s1
–	–	–	–	–	29	c1coc(-c2cc(Cn3ccnc3)cnc2-c2ccco2)c1
–	–	–	< 10%	< 10%	37	c1cn(Cc2ccc(-c3ccoc3)nc2)cn1
> 1 µM	–	–	–	–	–	N#Cc1ncccc1Cn1ccnc1
–	–	–	–	–	3.2	c1ccc2cc(-c3ccc(Cn4ccnc4)cn3)ccc2c1
–	–	–	< 10%	< 10%	16	c1csc(-c2ncccc2Cn2ccnc2)c1
–	–	–	< 10%	< 10%	17	c1csc(-c2ccc(Cn3ccnc3)cn2)c1
–	–	Not Active	–	–	–	c1cn(Cc2ccc(-c3cncnc3)nc2)cn1
–	–	–	< 10%	< 10%	26	c1cn(Cc2ccc(-c3ccsc3)nc2)cn1
–	–	–	< 10%	< 10%	10	Fc1ccc(-c2ccc(Cn3ccnc3)cn2)cc1
–	–	–	< 10%	< 10%	26	COc1ccccc1-c1ccc(Cn2ccnc2)cn1
–	–	–	–	30%	2.6	Clc1ccc(-c2ccc(Cn3ccnc3)cn2)s1
> 1 µM	–	–	< 10%	< 10%	–	COc1ccc(-c2ccc(Cn3ccnc3)cn2)cc1
> 1 µM	–	–	< 10%	< 10%	–	Fc1cccc(-c2ccc(Cn3ccnc3)cn2)c1
–	–	–	–	–	18	c1ccc(-c2ccc(Cn3ccnc3)cn2)cc1
–	–	–	–	–	1	c1ccc2sc(-c3ccc(Cn4ccnc4)cn3)cc2c1
–	–	–	< 10%	< 10%	24	Fc1ccccc1-c1ccc(Cn2ccnc2)cn1
> 1 µM	> 1 µM	–	< 10%	< 10%	–	COc1ccc(-c2ccc(Cn3ccnc3)cn2)cc1OC
–	–	–	< 10%	< 10%	15	Brc1ncccc1Cn1ccnc1
